The values that follow come from ChEMBL document CHEMBL4118286, “Design, synthesis and evaluation of novel bivalent β-carboline derivatives as multifunctional agents for the treatment of Alzheimer's disease” (Bioorg Med Chem, 2018).

Data set [1] concerns the target Acetylcholinesterase (Electrophorus electricus, UniProt O42275). The experiment in a line: Inhibition of electric eel AChE using acetylthiocholine iodide as substrate preincubated for 2 mins followed by substrate addition and measured after 2 mins by Ellman's method. Particulars: read-out: IC50. On the technique in general: In Ellman's method for cholinesterases, released thiocholine reacts with DTNB.

Data set [2] deals with Amyloid-beta precursor protein (Homo sapiens) (UniProt P05067). The experiment in a line: Inhibition of self-induced human amyloid beta (1 to 42) aggregation at 25 uM after 24 hrs by thioflavin-T based fluorescence assay relative to control. In short, it runs like this:
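Thioflavin T fluorescence assay of self-induced Aβ1-42 aggregation, with test compound present at 25 μM and resveratrol as the positive control. Inhibition is given in percent as mean ± SD of at least three independent experiments.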

Data set [3] in a line: Neurotoxicity against human SH-SY5Y cells assessed as cell viability at 1 uM after 24 hrs by MTT assay relative to control. In kind it is toxicity, cell-based. Particulars: read-out: Activity. In short, it runs like this:
(§1)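 Cytotoxicity assay: SH-SY5Y cells were incubated with compound at 1, 2.5, 5 or 10 μM for 24 h. Viability was determined by MTT and expressed as percent of control, mean ± SD of 3 independent experiments.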

Data set [4] can be described thus: Neurotoxicity against human SH-SY5Y cells assessed as cell viability at 2.5 uM after 24 hrs by MTT assay relative to control. The conditions noted are these: read-out: Activity. It counts as toxicity, cell-based. In short, it runs like this:
as §1
A general note: Tetrazolium assays rely on reduction of a dye to a coloured formazan, in cell work by metabolically active cells.

Data set [5] can be described thus: Neurotoxicity against human SH-SY5Y cells assessed as cell viability at 5 uM after 24 hrs by MTT assay relative to control. It counts as toxicity, cell-based. The conditions noted are these: read-out: Activity. In short, it runs like this: as §1
Data set [6] in a line: Neurotoxicity against human SH-SY5Y cells assessed as cell viability at 10 uM after 24 hrs by MTT assay relative to control. The conditions noted are these: read-out: Activity. It counts as toxicity, cell-based. Summed up:
as §1

In data set [7] the test system is SH-SY5Y. Briefly: Neuroprotective activity against amyloid beta (1 to 42)-induced neurodegeneration in human SH-SY5Y cells assessed as cell viability at 1 uM after 48 hrs by MTT assay (reference value: 54.2%). In kind it is functional. The conditions noted are these: read-out: Activity. In short, it runs like this:
(§2)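 SH-SY5Y neuroblastoma cells were exposed to Aβ1-42 (30 μM) for 48 h, with or without compound at 1 or 5 μM. Viability was measured by MTT assay against Aβ1-42-only and untreated controls. Data are mean ± SEM of three experiments, each run in triplicate.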

The test system of data set [8] is SH-SY5Y. The experiment in a line: Neuroprotective activity against amyloid beta (1 to 42)-induced neurodegeneration in human SH-SY5Y cells assessed as cell viability at 5 uM after 48 hrs by MTT assay (reference value: 54.2%). It counts as functional. Particulars: read-out: Activity. Summed up: as §2
For data set [9], the system named is SH-SY5Y. Briefly: Neuroprotective activity against H2O2-induced oxidative stress in human SH-SY5Y cells assessed as cell viability at 1 uM after 24 hrs by MTT assay (reference value: 57.2%). In kind it is functional. The conditions noted are these: read-out: Activity. In short, it runs like this: (§3)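 SH-SY5Y cells were treated with H₂O₂ (300 μM) for 24 h, with compound (1 or 5 μM) co-treated. Viability was read by MTT and compared with H₂O₂-only and untreated controls. Data are mean ± SEM of three experiments, each run in triplicate.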

Data set [10] has as its system SH-SY5Y. The experiment in a line: Neuroprotective activity against H2O2-induced oxidative stress in human SH-SY5Y cells assessed as cell viability at 5 uM after 24 hrs by MTT assay (reference value: 57.2%). Particulars: read-out: Activity. It counts as functional. In short, it runs like this: as §3
In data set [11] the test system is SH-SY5Y. The experiment in a line: Neuroprotective activity against okadaic acid-induced cell death in human SH-SY5Y cells assessed as cell viability at 1 uM after 24 hrs by MTT assay (reference value: 53.1%). In kind it is functional. Particulars: read-out: Activity.

Amyloid-beta precursor protein (Homo sapiens), sequence (P05067 whole entry): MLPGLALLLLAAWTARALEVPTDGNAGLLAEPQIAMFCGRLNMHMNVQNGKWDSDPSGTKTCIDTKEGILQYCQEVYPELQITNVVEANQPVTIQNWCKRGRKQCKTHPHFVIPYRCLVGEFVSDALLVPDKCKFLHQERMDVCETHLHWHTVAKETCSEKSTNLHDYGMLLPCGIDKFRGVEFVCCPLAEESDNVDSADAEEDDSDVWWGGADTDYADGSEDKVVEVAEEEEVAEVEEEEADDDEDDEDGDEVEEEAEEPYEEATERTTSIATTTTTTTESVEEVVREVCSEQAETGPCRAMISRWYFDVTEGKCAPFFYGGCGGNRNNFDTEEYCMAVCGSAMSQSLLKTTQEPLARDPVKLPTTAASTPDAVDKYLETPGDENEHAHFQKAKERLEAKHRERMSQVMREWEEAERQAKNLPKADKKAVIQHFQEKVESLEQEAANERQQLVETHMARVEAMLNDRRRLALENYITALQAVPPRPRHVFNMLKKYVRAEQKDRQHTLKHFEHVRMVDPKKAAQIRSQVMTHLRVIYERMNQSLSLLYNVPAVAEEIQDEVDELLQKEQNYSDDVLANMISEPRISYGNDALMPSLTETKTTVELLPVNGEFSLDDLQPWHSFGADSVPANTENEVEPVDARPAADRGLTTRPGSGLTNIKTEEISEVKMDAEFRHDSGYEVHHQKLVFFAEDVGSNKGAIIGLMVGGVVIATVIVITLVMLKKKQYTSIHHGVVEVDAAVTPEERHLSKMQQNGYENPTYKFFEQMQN
Acetylcholinesterase, sequence (O42275 whole entry): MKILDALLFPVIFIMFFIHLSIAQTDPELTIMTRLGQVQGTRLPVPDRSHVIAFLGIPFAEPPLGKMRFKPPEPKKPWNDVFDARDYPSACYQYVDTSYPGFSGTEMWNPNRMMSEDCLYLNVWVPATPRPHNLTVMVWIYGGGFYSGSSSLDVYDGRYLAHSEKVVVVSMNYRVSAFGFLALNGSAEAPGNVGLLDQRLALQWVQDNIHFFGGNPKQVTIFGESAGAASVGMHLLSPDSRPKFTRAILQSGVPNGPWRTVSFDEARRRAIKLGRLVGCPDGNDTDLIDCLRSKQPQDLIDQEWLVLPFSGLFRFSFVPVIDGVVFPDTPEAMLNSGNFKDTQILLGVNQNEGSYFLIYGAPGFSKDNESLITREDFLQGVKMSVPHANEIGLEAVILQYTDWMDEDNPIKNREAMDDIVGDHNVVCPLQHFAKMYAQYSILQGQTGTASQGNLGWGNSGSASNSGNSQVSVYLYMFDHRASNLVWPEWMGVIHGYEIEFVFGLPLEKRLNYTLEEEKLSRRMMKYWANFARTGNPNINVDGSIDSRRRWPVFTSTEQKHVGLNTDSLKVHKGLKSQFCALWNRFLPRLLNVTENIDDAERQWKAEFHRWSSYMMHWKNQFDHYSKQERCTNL

Take `COC(=O)C1Cc2c([nH]c3ccccc23)C(C)N1C(=O)CCN1CCN(CCC(=O)N2C(C(=O)OC)Cc3c([nH]c4ccccc34)C2C)CC1` (stereo unspecified): the IC50 in data set [1] came out at 19.9 µM. Moreover, the inhibition in [2] was 65.6%. For the same molecule, in [3], the viability at 24 h, 1 µM worked out at 103%. Also, the viability at 24 h, 2.5 µM in data set [4] is 99.9%. Also, in [5], the viability at 24 h, 5 µM came to 102%. In addition, the viability at 24 h, 10 µM in data set [6] stood at 90.9%. Also, the viability at 1 µM in data set [7] is 95.4%; in data set [9], 82.2%; in [11], 97.1%. Besides, the results for the viability at 5 µM in [8] and in [10] were 85.4% and 76%, respectively.

In general, IC50 refers to the concentration that inhibits the measured activity by half. By inhibition is commonly meant the change of the read-out against control, counted positive when it falls.
